Variants at the floor of the assay were thinned out.
B1: tRNA (parent)
chain: GUUCCGUUGGCGUAAUGGUAACGCGUCUCCCUCCUAAGGAGAAGACUGCGGGUUCGAGUCCCGUACGGAACG

Variants of: B1
Test: yeast fitness relative to wild type (ratio to wild type); higher = fitter; tRNA-Arg(CCU), competitive growth, 37 C, YPD
Summary of the method: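 Variants of the tRNA-Arg(CCU) gene, chemically synthesised with a 3% per-site mutation rate at 69 sites, were placed at the native genomic locus in Saccharomyces cerevisiae. The pooled strains were competed in YPD at 37°C for 24 hours in six parallel replicates. Gene amplicons from the start population and from each end population were read by 100-nucleotide paired-end sequencing. Darwinian fitness relative to wild type came from changes in genotype frequencies; genotypes needed ≥ 100 starting reads, and estimates < 0.5 were set to 0.5.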

Variant	yeast fitness
U2C A21C	0.775
U2C A21C G38A	0.594
U2C A21G	0.975
U2C A21G C33G	≤ 0.5
U2C A37G A70C	0.561
U2C A37U A40C	0.633
U2C A40C G50A C66U	≤ 0.5
U2C A40G	0.984
U2C A40U A42C C66U	≤ 0.5
U2C A42U C62U	0.571
U2C A43C	0.874
U2C A45U C62U G63C	≤ 0.5
U2C A57G	0.891
U2C A65G	0.867
U2C A70C	0.972
U2C C4A C34A A43G G52C C61A	≤ 0.5
U2C C4A U28C U53C	≤ 0.5
U2C C4G C22U C30A A65U	≤ 0.5
U2C C4U A21C U28C C31A U32C	≤ 0.5
U2C C4U C30A	0.716
U2C C4U C34A G58A	≤ 0.5
U2C C4U G10C A57C	≤ 0.5
U2C C5A A40G	0.563
U2C C5A C11A A40G	≤ 0.5

Variant	yeast fitness
U2C C5G	0.738
U2C C5G A14G	0.559
U2C C5G C11G C29U A36U G50C U54G	0.628
U2C C5G C24U G38C G39A	≤ 0.5
U2C C5G C33G C60A G67C	≤ 0.5
U2C C5G C46U	0.872
U2C C5U	0.98
U2C C5U C11G C34U A36G C55G A57U G67A	≤ 0.5
U2C C11A A69U	≤ 0.5
U2C C11A C22G	0.602
U2C C11A C22G U53G	≤ 0.5
U2C C11A C31U C33U A42C C61U	≤ 0.5
U2C C11G	0.617
U2C C22G	0.878
U2C C22G C31U A36U C49U	0.649
U2C C22U	0.842
U2C C24A U26A U47C C61U	0.628
U2C C24G C29U A69C	≤ 0.5
U2C C27G C46U	0.705
U2C C27G G51A	≤ 0.5
U2C C27G U28A A43U A69U	0.541
U2C C27G U28A A43U A70G	≤ 0.5
U2C C27U C31U U32G C55A G63A	0.645
U2C C27U U28G C33G A36G	0.544

Variant	yeast fitness
U2C C29G G39C C55A	≤ 0.5
U2C C29U C46G G51A G52C	0.557
U2C C30G C49A	≤ 0.5
U2C C30G C61U G68A	≤ 0.5
U2C C30U C31A A40U C49A	≤ 0.5
U2C C30U C31U	0.698
U2C C30U U54A	≤ 0.5
U2C C31A G50C A70G	≤ 0.5
U2C C31G C55U G63A	≤ 0.5
U2C C31G G56A	0.687
U2C C31G G56A U59A	≤ 0.5
U2C C31G G58A G67U	≤ 0.5
U2C C33U	0.862
U2C C33U A69U	≤ 0.5
U2C C46G A65C	0.678
U2C C46U	0.959
U2C C46U A65U	1.06
U2C C46U U64A	0.688
U2C C49A	0.685
U2C C49U G56C	≤ 0.5
U2C C55U	0.792
U2C C61U	0.931
U2C C66A	0.611
U2C C66U A69U	0.603

Variant	yeast fitness
U2C G6A A20U C30U A36U C49A	≤ 0.5
U2C G6C A21C C66U	≤ 0.5
U2C G6C A42G A65U G67A	≤ 0.5
U2C G6C A65U G67A	≤ 0.5
U2C G9A C31A C49A U59A C61G	≤ 0.5
U2C G9C U13C A20C	≤ 0.5
U2C G10C	0.724
U2C G12A A15G C29G C33G G41C C66U	≤ 0.5
U2C G12A G18C C33U A69C	0.565
U2C G12C	0.831
U2C G12C A40C G67A	≤ 0.5
U2C G17A A69C	0.576
U2C G17C G23C G25C U35A A42U C66U	≤ 0.5
U2C G23C C31G C33U A42G G52C G58C	≤ 0.5
U2C G23C G51C	≤ 0.5
U2C G23C U28C A43U C60A	≤ 0.5
U2C G25A A37G A70C	≤ 0.5
U2C G39C	0.774
U2C G48A G52A	0.623
U2C G48C	1.11
U2C G50C	0.733
U2C G50U	0.825
U2C G51U G58C	0.548
U2C G51U U54A A70U	≤ 0.5

Variant	yeast fitness
U2C G52C U59G	≤ 0.5
U2C G56A A65G	1.27
U2C G58C	1.05
U2C G67C	0.741
U2C U3A C24A C27U G56C C66U	0.562
U2C U3C	0.885
U2C U3C C34A G44C C46U G51A	≤ 0.5
U2C U3C U19A	0.629
U2C U7A A37G A42U G48C C55U C66G	≤ 0.5
U2C U7A A65U	0.725
U2C U7C U19C C34U G52A U59A	≤ 0.5
U2C U7G A15G A45U G50A A57C	≤ 0.5
U2C U7G A40C G51A G67A	≤ 0.5
U2C U8A G17C G38A C61A	≤ 0.5
U2C U8C A20U U28A G67U	≤ 0.5
U2C U8G C31G A42C C49U G56A C61G	≤ 0.5
U2C U13A	0.805
U2C U13A U19C C55A A69C	≤ 0.5
U2C U13C C27A C61U	≤ 0.5
U2C U13C G41A C60G C61G C62U	0.596
U2C U16A U32A A37U C62A	≤ 0.5
U2C U16C C22A C29A G51C	≤ 0.5
U2C U16C C46G C62G	≤ 0.5
U2C U16G C30G G63C	≤ 0.5

Variant	yeast fitness
U2C U19A U26C A45C G52C A70G	≤ 0.5
U2C U19C A37G C49A	≤ 0.5
U2C U19C A37G C49A C66G	≤ 0.5
U2C U19G U28G	≤ 0.5
U2C U26C	0.947
U2C U26C C46U	0.683
U2C U26G A70U	0.703
U2C U35A	0.62
U2C U35G G52A	≤ 0.5
U2C U47A C49A	≤ 0.5
U2C U47A C55G	≤ 0.5
U2C U47A C62U	0.531
U2C U53C C61G	≤ 0.5
U2C U54A A70U	0.555
U2G A14C A65C	≤ 0.5
U2G A14G C27G G52C	≤ 0.5
U2G A14U A21C A36C C49A A65G C66G	≤ 0.5
U2G A15C G17C C22G C24A C31A G67C	0.579
U2G A15G G17A U28A C29U A45C A69C	≤ 0.5
U2G A15G U26C C34U	0.611
U2G A15U A20C U26A C30G U35A G38C U64A	≤ 0.5
U2G A20C G48C	≤ 0.5
U2G A20U C29A G39A A45C	0.586
U2G A21C C22G A45U G63C	≤ 0.5

Variant	yeast fitness
U2G A21C C22U A70U	≤ 0.5
U2G A21C C22U C60G	≤ 0.5
U2G A21U A36U A45U A65U A70U	≤ 0.5
U2G A36U A45U U53A	≤ 0.5
U2G A40U C49A	0.547
U2G A42C U47A G63C A69C	0.558
U2G A42U U47A	0.738
U2G A45C	0.766
U2G A57U G67C	≤ 0.5
U2G C4A C22U U28G A42U C49A	≤ 0.5
U2G C4A C22U U28G A42U C61U	≤ 0.5
U2G C4G C11A	≤ 0.5
U2G C4U A20C C30G	≤ 0.5
U2G C4U C61A A65U A69C	≤ 0.5
U2G C4U C61A C62U A65U A69C	0.519
U2G C4U G23C	0.567
U2G C4U G52C	0.516
U2G C5A A43U C55U G68A	≤ 0.5
U2G C5A C55U C61A	≤ 0.5
U2G C5G C34G C49G	0.505
U2G C5U	0.877
U2G C5U A15U G17A U47G C49G C60G A70U	≤ 0.5
U2G C5U U32C C55U	0.581

Reference: the RNAGym collection of RNA variant scans (doi:10.1126/science.aae0568)
